This is a sample that favours compounds with a hit; in the whole collection about 2.9% have one here.
SENP6 block: inhibitors of human SENP6 protease. Q9GZR1. Recombinant SENP6 catalytic domain, aminoluciferin luminescence. inhibition, % at 10 µM. hit rate 1.8% among 330,000;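 active means inhibition above about 50% at the single tested dose, limit read from the data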;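 further: plate controls were DMSO wells with enzyme for no effect and DMSO wells lacking enzyme for full effect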
SENP7 block: blocks the human protease SENP7. Q9BQF6. hit rate 1.5% among 330,000. recombinant SENP7, Z-RLRGG-aminoluciferin luminescence, 40 min. inhibition, % at 5 µM;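 active means inhibition above about 50% at the single test dose, limit read from the data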;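 further: plate controls were DMSO with enzyme for no effect and no enzyme buffer wells for full effect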
SENP8 block-1: blocks human SENP8 cleavage of Nedd8 substrate; inhibition, % at 20 µM; AID 602440; hit rate 0.64% among 360,000; Q96LD8; recombinant SENP8, Nedd8 substrate fluorescence; in the data active means inhibition mostly above about 40%, no sharp cut-off; inactive means mostly below about 27%
Target sequence (Q96LD8 whole entry, looked up): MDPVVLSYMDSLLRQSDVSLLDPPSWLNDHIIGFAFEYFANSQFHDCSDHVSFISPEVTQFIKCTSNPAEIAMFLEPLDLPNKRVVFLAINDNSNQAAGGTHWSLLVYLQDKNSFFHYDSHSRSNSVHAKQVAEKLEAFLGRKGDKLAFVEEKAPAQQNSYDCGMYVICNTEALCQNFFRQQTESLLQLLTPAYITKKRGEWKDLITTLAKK
Apaf1 inhib: human Apaf-1 inhibition; hit rate 0.71% among 330,000; inhibition, % at 20 µM; reconstituted apoptosome caspase-3 activity, DEVD-Rh110 fluorescence; AID 489030; O14727; active means inhibition of at least 40% at 20 µM;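 further: plate controls were DMSO wells for no effect and DEVD-CHO caspase inhibitor wells for full effect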
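Assay system: Apoptosome proteins | Medium: pH 7.5 Hepes buffer with CHAPS, BSA, DTT | Also added: Cytochrome c and DEVD-Rh110 substrate | Times: 30 min plus 50 min, RT | Detection: Rhodamine 110 fluorescence at Ex 480/Em 540 nm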
SENP8 block-2: blocks the human protease SENP8; hit rate 1.2% among 330,000; inhibition, % at 10 µM; Q96LD8; AID 2540; purified SENP8, Z-RLRGG-aminoluciferin cleavage, luminescence; in the data active means inhibition above about 50%
SENP1 FRET inh: SENP1 (human) catalytic domain inhibition. Q9P0U3. recombinant SENP1 catalytic domain, CyPet-SUMO1-YPet FRET cleavage. inhibition, % at 10 µM. hit rate 0.21% among 360,000;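 active means inhibition at least 30% at 10 µM, raw YFP signal under a set limit, fluorescence ratio 0.5 to 1.5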;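 further: 0% = enzyme with DMSO and 100% = no enzyme wells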
Target sequence (Q9P0U3 419-644 limits assumed): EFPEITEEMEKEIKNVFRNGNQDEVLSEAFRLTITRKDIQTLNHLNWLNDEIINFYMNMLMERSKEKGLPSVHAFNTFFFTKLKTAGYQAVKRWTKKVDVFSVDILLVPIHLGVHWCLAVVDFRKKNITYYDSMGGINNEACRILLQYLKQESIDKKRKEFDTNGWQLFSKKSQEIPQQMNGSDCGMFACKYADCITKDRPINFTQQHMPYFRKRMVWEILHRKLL
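Material: hSENP1 catalytic domain, recombinant; medium: Tris pH 8 with BME, BSA, NP40 and catalase; compound: single concentration of 10 µM compound, 0.5% DMSO final; technique: FRET read of cyan and yellow fluorescence; timing: 50 min enzyme reaction, room temperature, light-protected; reagent: SFCypet-SUMO1-SFYpet substrate at 25 nM; control set: no-enzyme low, enzyme-DMSO high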
Apaf-1 inh conf: confirmation of Apaf-1 inhibitors | shares compounds with Apaf1 inhib | inhibition, % at 20 µM | AID 504614 | hit rate 25% among 1,800 | reconstituted apoptosome, caspase-3 DEVD-Rh110 fluorescence;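 active means mean inhibition of at least 40% at 20 µM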;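 further: plate controls were DMSO wells for no effect and DEVD-CHO caspase inhibitor control wells for full effect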
Rh110 interf inh: counter-screen for Apaf-1 inhibitors: fluorescence interference; activation (fluorescence interference), % at 20 µM; 1,800 tested, under 10 active; shares compounds with Apaf1 inhib; Rh110 fluorescence interference, quenched caspase reaction;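 active means signal rise of 40% or more at 20 µM, treated as a fluorescence artifact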
Fluor interf inh: Apaf-1 inhibitor counter-screen fluorescence artifact. shares compounds with Apaf1 inhib. fluorescence interference counterscreen, Apaf-1 assay format. IC50, µM. 460 tested, under 10 active. AID 588538; call rule not given here
* hit, by the source's call; i = inactive; · = no result shown.

SMILES | SENP6 block | SENP7 block | SENP8 block-1 | Apaf1 inhib | SENP8 block-2 | SENP1 FRET inh | Apaf-1 inh conf | Rh110 interf inh | others
O=C(CCC1CCCCC1)NCCN1C2=NC[C@@H](Cc3ccccc3)N2C[C@H]1Cc1ccc(O)cc1 | -18 | -3 | 14 | 45* | -10 | 1 | 14 | 16
CCCCOc1ccc(/C=c2\sc3ncnn3c2=O)cc1 | -12 | 2 | 4 | 8 | -9 | 1 | · | ·
CCN(Cc1ccccc1)S(=O)(=O)c1ccc(C(=O)N(CCCN(C)C)c2nc3cc(OC)ccc3s2)cc1 | -2 | -1 | 13 | 40* | -4 | 1 | 15 | 12
COc1cc2nc(Nc3ccc(C)c(Cl)c3)nc(N)c2cc1OC | 28 | 39 | -297 | 45* | 13 | 1 | 35 | 14
O=C(C[C@H]1C/C=C\CC[C@H](Cc2ccc(F)cc2)C(=O)OC[C@H]2CCCN2C1=O)N[C@@H](CO)Cc1ccccc1 | 6 | 3 | 4 | 15 | -6 | 1 | · | ·
Cc1ccc(-c2cc(C(=O)N/N=C/c3c[nH]c4ccccc34)n[nH]2)o1 | -5 | 1 | -55 | -2 | -3 | -2 | · | ·
CC1=NN(c2ccc(C)cc2C)C(=O)C1C(c1ccccc1)C1C(=O)N(c2ccc(C)cc2C)N=C1C (stereo unspecified) | 10 | 15 | 92* | 67* | 5 | 0 | 30 | 5
CN1CCN(S(=O)(=O)c2ccc(SCCOc3ccc(Cl)cc3)nc2)CC1 | -16 | -6 | 5 | 51* | -14 | 2 | 15 | 7
O=C(NC1=C(Nc2ccc(Cl)cc2)C(=O)c2ccccc2C1=O)c1ccccc1 | 12 | 13 | 52* | 54* | 11 | 1 | 42* | -5 | Fluor interf inh=>100
COC1=C(Nc2ccccc2OC)C(=O)c2ccccc2C1=O | 40 | 23 | -326 | 54* | 12 | 6 | 14 | 11
Cc1cc(C)n2c(NC3CCCC3)c(-c3cc4ccccc4o3)nc2n1 | · | · | -296 | · | · | -20 | · | ·
C#CCOCCOCCOCCNc1nc(N2CCN(C(=O)CCCCCCCCCCNC(=O)[C@H](CO)n3cc(CCCSC)nn3)CC2)nc(N2CCN(C(=O)CCCCCCCCCCNC(=O)[C@H](CCCCN)n3cc(CCO)nn3)CC2)n1 | -14 | 3 | 10 | 74* | -9 | -1 | 42* | 10 | Fluor interf inh=>100
CCOc1cccc(CNc2ccc(O)cc2)c1OCc1ccccc1Cl | 28 | 55* | 30 | 97* | 9 | 14 | 26 | 8
COc1cccc2c1C(=O)C=C(C)C2=O | -5 | 2 | -281 | 56* | -2 | 4 | 65* | 5 | Fluor interf inh=>100
CC(C)c1ccc(/C=N/Nc2cc(N3CCOCC3)nc(N3CCOCC3)n2)cc1 | 4 | -2 | 3 | 62* | -10 | 0 | 46* | 11 | Fluor interf inh=>100
COC(=O)CCCC1=CC2=C(c3ccccc3)C(=O)C(C)(OC(=O)C3CCCC3)C(=O)C2=CN1Cc1ccco1 (stereo unspecified) | 1 | -8 | 2 | 17 | 4 | -13 | · | ·
CC(C)(C)c1ccc(S(=O)(=O)/N=C2\C=C(NS(=O)(=O)c3ccccc3)C(=O)c3ccccc32)cc1 | 27 | 7 | 51* | 46* | 3 | 0 | 53* | 4 | Fluor interf inh=>100
COc1cccc(C(=O)N/N=C(\C)CC(=O)Nc2ccc(N(C)C)cc2)c1 | 12 | 2 | 20 | -4 | 4 | 1 | · | ·
COC(=O)[C@@]12C[C@@H](CC(=O)N3CCN(C(=O)C4CC4)CC3)C(=O)N(Cc3cccc4ccccc34)C1=CCC(C)(C)C2 | · | · | 22 | · | · | 4 | · | ·
NC(=O)CSc1nc2scc(-c3ccc(Cl)cc3)c2c(=O)n1Cc1ccccc1 | 2 | -4 | 6 | 47* | -5 | -2 | 18 | 2
COc1ccc(-c2[nH]nc3nc(N4CCN(C(=O)c5ccoc5)CC4)cc(C(F)(F)F)c23)cc1 | · | · | -400 | · | · | -1 | · | ·
Cc1ccc(C2=C(O)c3ccccc3C(=O)C2=O)cc1 | 11 | -2 | 10 | 6 | -7 | -3 | · | ·
COC(=O)C1=C(C)N(Cc2ccccc2)C(=NCc2ccc3c(c2)OCO3)N[C@H]1c1ccccc1 | -13 | -11 | -2 | 45* | -15 | -10 | 19 | 22
CCN1CCCC1CNC(=O)c1cc2c(-c3ccc(Cl)cc3)nn(C)c2s1 (stereo unspecified) | -6 | -7 | -407 | 49* | -17 | 4 | 11 | 13
